# From ChEMBL document CHEMBL1150419, “Structure-activity relationships of a peptide inhibitor of the human FcRn:human IgG interaction” (Bioorg Med Chem, 2008)
# Target: IgG receptor FcRn large subunit p51 (Homo sapiens, UniProt P55899)
# Test: Binding affinity to human FcRn at pH 6 by surface plasmon resonance assay
# Method in brief: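 Soluble human FcRn coupled to the dextran surface of a CM5 chip; peptide dilutions flowed over the chip. The equilibrium response at each dilution was plotted against concentration and fitted to a steady-state affinity model to give Kd.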
# IgG receptor FcRn large subunit p51, sequence (P55899 whole entry): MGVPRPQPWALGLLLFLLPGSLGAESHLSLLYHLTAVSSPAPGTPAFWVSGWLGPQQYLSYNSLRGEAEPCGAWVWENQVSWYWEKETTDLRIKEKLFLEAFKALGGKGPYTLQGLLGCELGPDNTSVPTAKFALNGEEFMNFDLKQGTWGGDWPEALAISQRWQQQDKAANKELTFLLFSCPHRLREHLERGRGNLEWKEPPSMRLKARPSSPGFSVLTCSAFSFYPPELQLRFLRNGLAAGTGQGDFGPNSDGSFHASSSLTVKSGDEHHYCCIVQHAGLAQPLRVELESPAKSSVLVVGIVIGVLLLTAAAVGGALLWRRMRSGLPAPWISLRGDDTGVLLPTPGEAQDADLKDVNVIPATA
row,Structure (SMILES),Kd
1,CC(C)C[C@H](NC(=O)CNC(=O)CNC(=O)[C@H](Cc1ccccc1)NC(=O)[C@H](Cc1cnc[nH]1)NC(=O)CNC(=O)[C@@H](NC(=O)[C@H](CCS)NC(=O)[C@H](Cc1ccccc1)NC(=O)[C@H](CCCNC(=N)N)NC(=O)[C@@H](N)CCC(N)=O)[C@@H](C)O)C(=O)N[C@@H](Cc1ccc(O)cc1)C(=O)N1CCC[C@H]1C(=O)N[C@H](C(=O)N[C@@H](CC(N)=O)C(=O)NCC(=O)N1CCC[C@H]1C(=O)O)C(C)(C)S,2.1 µM
2,CC(C)C[C@H](NC(=O)CNC(=O)CNC(=O)[C@H](Cc1ccccc1)NC(=O)[C@H](Cc1cnc[nH]1)NC(=O)CNC(=O)[C@@H](NC(=O)[C@@H](NC(=O)[C@H](Cc1ccccc1)NC(=O)[C@H](CCCNC(=N)N)NC(=O)[C@@H](N)CCC(N)=O)C(C)(C)S)[C@@H](C)O)C(=O)N(C)[C@@H](Cc1ccc(O)cc1)C(=O)N1CCC[C@H]1C(=O)N[C@@H](CS)C(=O)N[C@@H](CC(N)=O)C(=O)NCC(=O)N1CCC[C@H]1C(=O)O,92 µM
3,CC(C)C[C@H](NC(=O)CNC(=O)CNC(=O)[C@H](Cc1ccccc1)NC(=O)[C@H](Cc1cnc[nH]1)NC(=O)CNC(=O)[C@@H](NC(=O)[C@H](CCN)NC(=O)[C@H](Cc1ccccc1)NC(=O)[C@H](CCCN=C(N)N)NC(=O)[C@@H](N)CCC(N)=O)[C@@H](C)O)C(=O)N[C@@H](Cc1ccc(O)cc1)C(=O)N1CCC[C@H]1C(=O)N[C@@H](CC(=O)O)C(=O)N[C@@H](CC(N)=O)C(=O)NCC(=O)N1CCC[C@H]1C(=O)O,8.4 µM
4,CC(C)C[C@H](NC(=O)CNC(=O)CNC(=O)[C@H](Cc1c(F)c(F)c(F)c(F)c1F)NC(=O)[C@H](Cc1cnc[nH]1)NC(=O)CNC(=O)[C@@H](NC(=O)[C@@H](NC(=O)[C@H](Cc1ccccc1)NC(=O)[C@H](CCCN=C(N)N)NC(=O)[C@@H](N)CCC(N)=O)C(C)(C)S)[C@@H](C)O)C(=O)N[C@@H](Cc1ccc(O)cc1)C(=O)N1CCC[C@H]1C(=O)N[C@@H](CS)C(=O)N[C@@H](CC(N)=O)C(=O)NCC(=O)N1CCC[C@H]1C(=O)O,70 µM
5,CC(C)C[C@H](NC(=O)CNC(=O)CNC(=O)[C@@H](Cc1ccccc1)NC(=O)[C@H](Cc1cnc[nH]1)NC(=O)CNC(=O)[C@@H](NC(=O)[C@@H](NC(=O)[C@H](Cc1ccccc1)NC(=O)[C@H](CCCN=C(N)N)NC(=O)[C@@H](N)CCC(N)=O)C(C)(C)S)[C@@H](C)O)C(=O)N[C@@H](Cc1ccc(O)cc1)C(=O)N1CCC[C@H]1C(=O)N[C@@H](CS)C(=O)N[C@@H](CC(N)=O)C(=O)NCC(=O)N1CCC[C@H]1C(=O)O,> 250 µM
6,CC(C)C[C@H](NC(=O)[C@@H]1CCCN1C(=O)[C@@H](Cc1ccccc1)NC(=O)[C@H](Cc1ccccc1)NC(=O)[C@H](Cc1cnc[nH]1)NC(=O)CNC(=O)[C@@H](NC(=O)[C@@H](NC(=O)[C@H](Cc1ccccc1)NC(=O)[C@H](CCCNC(=N)N)NC(=O)[C@@H](N)CCC(N)=O)C(C)(C)S)[C@@H](C)O)C(=O)N[C@@H](Cc1ccc(O)cc1)C(=O)N1CCC[C@H]1C(=O)N[C@@H](CS)C(=O)N[C@@H](CC(N)=O)C(=O)NCC(=O)N1CCC[C@H]1C(=O)O,3.8 µM
7,CC(C)C[C@H](NC(=O)[C@@H](Cc1ccccc1)NC(=O)CNC(=O)[C@H](Cc1ccccc1)NC(=O)[C@H](Cc1cnc[nH]1)NC(=O)CNC(=O)[C@@H](NC(=O)[C@@H](NC(=O)[C@H](Cc1ccccc1)NC(=O)[C@H](CCCNC(=N)N)NC(=O)[C@@H](N)CCC(N)=O)C(C)(C)S)[C@@H](C)O)C(=O)N[C@@H](Cc1ccc(O)cc1)C(=O)N1CCC[C@H]1C(=O)N[C@@H](CS)C(=O)N[C@@H](CC(N)=O)C(=O)NCC(=O)N1CCC[C@H]1C(=O)O,1.7 µM

# Compounds with a lower Kd, results first:
row,Kd,Structure (SMILES)
1,1 µM,CC(C)C[C@H](NC(=O)CNC(=O)CNC(=O)[C@H](Cc1ccc(N)cc1)NC(=O)[C@H](Cc1cnc[nH]1)NC(=O)CNC(=O)[C@@H](NC(=O)[C@@H](NC(=O)[C@H](Cc1ccccc1)NC(=O)[C@H](CCCN=C(N)N)NC(=O)[C@@H](N)CCC(N)=O)C(C)(C)S)[C@@H](C)O)C(=O)N[C@@H](Cc1ccc(O)cc1)C(=O)N1CCC[C@H]1C(=O)N[C@@H](CS)C(=O)N[C@@H](CC(N)=O)C(=O)NCC(=O)N1CCC[C@H]1C(=O)O
2,0.99 µM,CC(C)C[C@H](NC(=O)[C@H]1CSC2C[C@@H](NC(=O)[C@H](Cc3ccccc3)NC(=O)[C@H](Cc3cnc[nH]3)NC(=O)CNC(=O)[C@@H](NC(=O)[C@H](NC(=O)[C@H](Cc3ccccc3)NC(=O)[C@@H](N)CCCNC(=N)N)C(C)(C)S)[C@@H](C)O)C(=O)N21)C(=O)N[C@@H](Cc1ccc(O)cc1)C(=O)N1CCC[C@H]1C(=O)N[C@@H](CS)C(=O)O (stereo not given in full)
3,0.28 µM,CC(C)C[C@H](NC(=O)CNC(=O)CNC(=O)[C@H](Cc1ccccc1)NC(=O)[C@H](Cc1cnc[nH]1)NC(=O)CNC(=O)[C@@H](NC(=O)[C@H](NC(=O)[C@H](Cc1ccccc1)NC(=O)[C@@H](CCCN=C(N)N)NC(=O)[C@@H](N)CCC(N)=O)C(C)(C)S)[C@@H](C)O)C(=O)N[C@@H](Cc1ccc(O)cc1)C(=O)N1CCC[C@H]1C(=O)N[C@H](CS)C(=O)N[C@@H](CC(N)=O)C(=O)NCC(=O)N1CCC[C@H]1C(=O)O
